The source made the active and inactive calls. The rule behind the calls is not given here.
Legend:
Assay type in all cases: tissue-based
Mu-type opioid receptor = Mu-type opioid receptor (Rattus norvegicus, UniProt P33535); assay: (§1) Displacement of [3H]DAMGO from mu opioid receptor in rat brain homogenate after 1 hr by liquid scintillation counting
Outline: (§2)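 Competition with 12 concentrations of test compound, 1 h at 25°C; terminated by rapid vacuum filtration through GF/B filters presoaked in 0.5% polyethyleneimine. Bound radioactivity counted by liquid scintillation; Ki by Cheng-Prusoff.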

[1] = molecular target: Mu-type opioid receptor (Rattus norvegicus) (UniProt P33535); assay: as §1; outline: as §2
[2] = molecular target: Delta-type opioid receptor (Rattus norvegicus) (UniProt P33533); assay: (§3) Displacement of [3H]DPDPE from delta opioid receptor in rat brain homogenate after 1 hr by liquid scintillation counting
[3] = molecular target: Kappa-type opioid receptor (Rattus norvegicus) (UniProt P34975); assay: (§4) Displacement of [3H]U69593 from kappa opioid receptor in rat brain homogenate after 1 hr by liquid scintillation counting
[4] = molecular target: Delta-type opioid receptor (Rattus norvegicus, UniProt P33533); assay: as §3
[5] = molecular target: Kappa-type opioid receptor (Rattus norvegicus, UniProt P34975); assay: as §4
Sequence of Kappa-type opioid receptor (P34975 whole entry): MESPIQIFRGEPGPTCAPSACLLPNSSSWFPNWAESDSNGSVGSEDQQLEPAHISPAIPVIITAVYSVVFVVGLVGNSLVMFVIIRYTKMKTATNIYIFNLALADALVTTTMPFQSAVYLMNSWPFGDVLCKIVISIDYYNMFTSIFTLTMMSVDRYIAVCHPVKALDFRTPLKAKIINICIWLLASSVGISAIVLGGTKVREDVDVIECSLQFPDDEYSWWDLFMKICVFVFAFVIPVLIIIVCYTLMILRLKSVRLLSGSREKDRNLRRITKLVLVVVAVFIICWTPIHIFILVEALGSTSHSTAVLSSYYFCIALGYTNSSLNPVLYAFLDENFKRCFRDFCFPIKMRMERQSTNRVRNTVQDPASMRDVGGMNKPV

Sequence of Mu-type opioid receptor (P33535 whole entry): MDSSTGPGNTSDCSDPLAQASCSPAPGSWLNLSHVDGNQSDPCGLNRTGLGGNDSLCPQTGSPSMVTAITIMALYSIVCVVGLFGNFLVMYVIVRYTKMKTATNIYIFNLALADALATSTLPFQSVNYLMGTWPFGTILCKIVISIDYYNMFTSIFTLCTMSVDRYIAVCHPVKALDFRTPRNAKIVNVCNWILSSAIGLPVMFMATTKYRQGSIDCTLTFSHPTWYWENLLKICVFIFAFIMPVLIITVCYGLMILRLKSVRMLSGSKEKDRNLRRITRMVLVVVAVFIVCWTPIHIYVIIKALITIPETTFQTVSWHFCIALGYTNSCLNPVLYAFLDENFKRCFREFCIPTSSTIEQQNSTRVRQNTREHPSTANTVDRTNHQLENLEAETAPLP
Sequence of Mu-type opioid receptor (Rattus norvegicus) (P33535 whole entry): as above
Sequence of Kappa-type opioid receptor (Rattus norvegicus) (P34975 whole entry): as the sequence (P34975 whole entry) above
Sequence of Delta-type opioid receptor (Rattus norvegicus) (P33533 whole entry): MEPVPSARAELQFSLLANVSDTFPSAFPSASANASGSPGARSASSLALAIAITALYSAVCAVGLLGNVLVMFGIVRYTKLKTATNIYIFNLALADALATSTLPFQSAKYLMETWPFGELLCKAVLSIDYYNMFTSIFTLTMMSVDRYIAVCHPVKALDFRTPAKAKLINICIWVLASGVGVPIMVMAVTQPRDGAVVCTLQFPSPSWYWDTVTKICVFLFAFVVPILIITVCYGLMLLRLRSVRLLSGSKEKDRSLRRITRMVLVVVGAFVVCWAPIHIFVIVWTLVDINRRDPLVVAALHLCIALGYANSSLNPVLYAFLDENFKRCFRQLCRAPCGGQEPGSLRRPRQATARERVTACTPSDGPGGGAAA
Sequence of Delta-type opioid receptor (P33533 whole entry): as above

SMILES	Ki (Mu-type opioid receptor) [µM]	Activity [1]	Activity [2]	Activity [3]	Ki [4] [µM]	Ki [5] [µM]
CN(C)CCOC/C=C/c1ccccc1	> 10					
C(=C\c1ccccc1)/COCCN1CCCCCC1	> 10					
CCN(CC)CCOCCCc1ccccc1	> 10					
CCCN(CCC)CCOC/C=C/c1ccccc1	> 10					
C(=C\c1ccccc1)/COCCN1CCCC1		inactive	inactive	inactive		
CCCCN(CCCC)CCOC/C=C/c1ccccc1	2.49				> 10	> 10
CN(CCOC/C=C/c1ccccc1)Cc1ccccc1	3.04				> 10	> 10
CN(CCOCCCc1ccccc1)CCc1ccccc1	2.31					> 10
C=CCN(CC=C)CCOC/C=C/c1ccccc1	> 10		inactive	inactive		
CCCCN(CCCC)CCOCCCc1ccccc1	2.49				> 10	> 10
CN(C)CCOCCCc1ccccc1	> 10					
C=CCN(CC=C)CCOCCCc1ccccc1	> 10		inactive	inactive		
CN(CCCc1ccccc1)CCOCCCc1ccccc1	1.52				6.65	> 10
CN(CCOC/C=C/c1ccccc1)CCc1ccccc1	1.68				6.85	> 10
CCN(CC)C(=O)COCCCc1ccccc1	> 10					
C(=C\c1ccccc1)/COCCN1CCCCC1		inactive	inactive	inactive		
c1ccc(CCCOCCN2CCCCC2)cc1		inactive	inactive	inactive		
CCCN(CCC)CCOCCCc1ccccc1	> 10					
c1ccc(CCCOCCN2CCCC2)cc1		inactive	inactive	inactive		
CN(CCOCCCc1ccccc1)Cc1ccccc1	2.76				> 10	> 10
CN(CCCc1ccccc1)CCOC/C=C/c1ccccc1					> 10	> 10
CCN(CC)CCOC/C=C/c1ccccc1	> 10					
c1ccc(CCCOCCN2CCCCCC2)cc1		inactive	inactive	inactive		
CCN(CC)C(=O)COC/C=C/c1ccccc1	> 10					
